# Source: PubChem BioAssay
# Only some compounds are listed: those with a hit (about 4.3% of all), similar ones and a draw of the others.
# CHO parental Ca = signal in parental CHO cells, OX1R antagonist counter-screen; parental CHO-K1, ATP-induced calcium, Fluo-8 fluorescence; inhibition, % at 5.6 µM; 0.63% of 330,000 active; AID 463079;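 active = inhibition above that plate's mean sample inhibition plus 3 SD, cut at about 26% in these data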;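 also: 0% = ATP-challenged DMSO wells and 100% = DMSO wells without ATP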
#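 Assay system – parental CHO cells · Reagent – ATP stimulus · Detection – intracellular calcium via Fluo-8 no-wash fluorescent dye · Evaluation – percent inhibition of ATP-evoked calcium rise, normalized to controls · Controls – ATP wells versus no-ATP DMSO wells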
# TAAR1 ag = human TAAR1 agonism | 0.99% of 360,000 active | CHO RD-HGA16 TAAR1, Fluo-8 calcium fluorescence; vehicle wells 0%, saturating PEA agonist 100% | Q96RJ0 | activation, % at 3 µM;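 active = activation above the mean activation of all test compounds in the run plus 3 SD, cut at about 38% in these data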
#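 System: CHO-derived RD-HGA16 cells with stable Gα16 and human TAAR1. Times: 17-24 h plating, Fluo-8 75 min 37 °C, 30 min RT. Measured by: calcium-sensitive Fluo-8 signal, excitation 470-495, emission 515-575 nm. Read-out basis: % activation relative to PEA EC100 response. Control set: DMSO and PEA EC100. Repeats: no replicates (n 1).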
# OX1R antag-1 = blocks the human orexin 1 receptor; 1.8% of 330,000 active; OX1R-expressing cells, FRET antagonist read-out; O43613; inhibition, % at 6.6 µM; in the data active = inhibition mostly above about 38%, no sharp cut-off; inactive = mostly below about 40%;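 also: 0% = agonist challenge alone and 100% = reference antagonist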
# Target sequence (O43613 whole entry, looked up): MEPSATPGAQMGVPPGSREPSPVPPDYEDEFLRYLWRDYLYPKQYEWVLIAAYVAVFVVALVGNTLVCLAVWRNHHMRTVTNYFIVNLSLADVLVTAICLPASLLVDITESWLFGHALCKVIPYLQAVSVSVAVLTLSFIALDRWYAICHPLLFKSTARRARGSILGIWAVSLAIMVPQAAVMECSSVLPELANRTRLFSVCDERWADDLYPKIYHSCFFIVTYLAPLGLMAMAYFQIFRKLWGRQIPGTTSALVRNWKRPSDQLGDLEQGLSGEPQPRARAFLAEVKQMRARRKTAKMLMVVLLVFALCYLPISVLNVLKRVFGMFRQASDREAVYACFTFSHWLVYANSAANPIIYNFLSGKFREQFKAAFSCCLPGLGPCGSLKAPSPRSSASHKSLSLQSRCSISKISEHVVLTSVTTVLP
# OX1R antag-2 = antagonists of human orexin 1 receptor; O43613; CHO/OX1R cells, Fluo-8 calcium fluorescence, orexin A; inhibition, % at 5 µM; 0.43% of 330,000 active; AID 434989;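 active = inhibition above its plate's threshold, mean inhibition of all tested compounds on the plate plus 3 SD, cut at about 37% in these data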;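 also: 0% = orexin A challenge wells and 100% = SB-334867-A antagonist wells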
# TAAR1 antag = antagonists of human TAAR1; Q96RJ0; CHO RD-HGA16 TAAR1, Fluo-8 calcium fluorescence, antagonist; inhibition, % at 3 µM; 1.5% of 360,000 active; AID 624466;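 active = inhibition above a per-plate cutoff, the mean inhibition of test compounds on that plate plus 3 SD, cut at about 49% in these data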;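 also: 0% = DMSO plus EC80 beta-PEA response and 100% = DMSO alone without agonist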
#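 Material: CHO RD-HGA16 cells bearing hTAAR1; compound dosing: one-point dosing, 3 µM nominal final; schedule: dye loading 75 min at 37 °C, then 30 min room temperature; measured by: calcium fluorescence with Fluo-8; control set: vehicle and agonist controls; replication: n of 1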
# GalR3 antagonist = antagonists of human GalR3 | O60755 | HEK293 GalR3-CNG cAMP membrane potential fluorescence; galR3 body fused to GalR1 C-terminus | inhibition, % at 3 µM | 0.44% of 360,000 active;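 active = inhibition above the screen-wide average plus 3 SD, cut at about 13% in these data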;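 also: forskolin and galanin both at EC90 stimulate the cells; cAMP rise reported by CNG channel membrane potential dye signal; 0% = forskolin plus galanin with DMSO and 100% = forskolin alone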
# OX1R HTRF conf = confirmation of human orexin 1 receptor antagonists, HTRF format; shares compounds with OX1R antag-1; OX1R-expressing cells, HTRF antagonist assay; inhibition, % at 6.6 µM; 49% of 1,800 active; AID 492964; in the data active = inhibition above about 55%;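 also: CHO cells expressing OX1R stimulated with orexin A at about EC80; 0% = agonist challenge alone and 100% = reference antagonist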
# CHO-K1 HTRF = counter-screen: parental CHO-K1 HTRF response | shares compounds with OX1R antag-1 | parental CHO-K1 cells, HTRF counterscreen | inhibition, % at 6.6 µM | 48% of 1,800 active; in the data active = inhibition above about 17%;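 also: 0% = agonist challenge with vehicle and 100% = vehicle alone without agonist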
# * = called active by the depositor; . = not tested or not shown; + = active, no number.
SMILES,CHO parental Ca,TAAR1 ag,OX1R antag-1,OX1R antag-2,TAAR1 antag,GalR3 antagonist,OX1R HTRF conf,CHO-K1 HTRF
COc1cccc(-c2csc(N3CCN(C(=O)Nc4ccccc4OC)CC3)n2)c1,-10,2,17,-2,11,-6,.,.
O=C(c1ccco1)N1CCN(C(=O)C2CCN(S(=O)(=O)c3cccc4nsnc34)CC2)CC1,-3,4,100*,-10,3,-4,30,47*
Cc1nc2ccc(NC(=O)c3cccc(S(=O)(=O)N(C)c4ccccc4)c3)cc2s1,15,.,56,5,.,.,.,.
C[C@@H](NC(=O)C1(c2ccccc2)CCN(C(=O)OC(C)(C)C)CC1)C(=O)N[C@@H](C(=O)O)c1ccccc1,-6,2,87*,-14,-19,-6,13,10
c1ccc(SCc2nc(-c3ccncc3)no2)cc1,-4,10,29,-14,-1,-2,.,.
CCOC(=O)C1CCc2c(ccc3ccccc23)N1CCC#N (stereo not drawn),.,-1,.,.,-34,-4,.,.
COc1ccc(-c2nnc(-c3ccc(N(C)C)cc3)o2)cc1,-8,3,6,-7,2,-4,.,.
CNc1ccc(C(=O)c2ccccc2C(=O)O)cc1[N+](=O)[O-],1,-1,80*,-21,3,-7,25,36*
O=C(CN1CCN(C(=O)c2ccco2)CC1)Nc1cc(S(=O)(=O)N2CCCC2)ccc1Cl,.,1,.,.,3,-5,.,.
Cc1ccnc(N2C(=O)c3cccc4c([N+](=O)[O-])ccc(c34)C2=O)c1,9,0,107*,12,2,10,48,73*
CCOC(=O)c1sc(NC(=O)c2ccc(C)s2)cc1C,3,2,79*,2,13,-4,46,13
O=C(NCCc1nccs1)C1CCC(=O)N(Cc2cccc(C(F)(F)F)c2)C1 (stereo not drawn),-11,1,1,-10,-26,-1,.,.
COc1ccc(-n2ncc3c(N4CCN(c5cccc(C)c5C)CC4)ncnc32)cc1,-1,-1,15,-13,4,1,.,.
CC(C)CN(C(=O)c1cc([N+](=O)[O-])cc([N+](=O)[O-])c1)C1CCS(=O)(=O)C1 (stereo not drawn),-6,3,91*,-6,-40,0,70*,50*
O=C(c1cc(C2CCCCN2S(=O)(=O)Cc2ccccc2)on1)N1CCOCC1 (stereo not drawn),.,4,.,.,-9,-2,.,.
CCOC(=O)C1(CCOC)CCCCC1=O (stereo not drawn),.,2,.,.,4,-5,.,.
CC(=O)Nc1ccc2nc(-c3ccc(Br)o3)[nH]c2c1,-4,4,18,-4,11,-3,.,.
Nc1c(C(=O)O)ccc2c1C(=O)c1ccccc1C2=O,7,1,107*,3,13,-3,39,29*
O=C(O)c1ccc(Nc2ncc([N+](=O)[O-])cc2[N+](=O)[O-])cc1,-8,9,93*,-2,5,-2,68*,107*
Cn1ccnc1Sc1cc(NCCCO)c([N+](=O)[O-])c2nonc12,8,1,83*,0,-7,10,51,78*
O=C(C1CCCO1)N1CCN(S(=O)(=O)c2cccc3nsnc23)CC1 (stereo not drawn),-8,1,96*,-12,2,-5,41,56*
Cc1cccc(CNC(=O)c2sc(=O)n(Cc3c(C)cccc3C)c2C)c1,.,1,.,.,12,-2,.,.
CN(CCO)c1cc(NCCCN2CCC(Cc3ccccc3)CC2)c2nonc2c1[N+](=O)[O-],-30,-3,85*,-19,-6,-4,63*,47*
Cn1nnnc1Sc1ccc(C(=O)O)cc1[N+](=O)[O-],-5,3,90*,-9,-17,-4,37,54*
COc1ccc(/C=N/NC(=O)NC23CC4CC(CC(C4)C2)C3)c(OC)c1,-28,4,-14,-67,14,-9,.,.
